A short description of data set [1]: AUC in rat at 4 mg/kg, po or 2 mg/kg, iv. Format: ADME, organism-based. The note with it: plasma. An outline of the steps:
(§1)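 Rats dosed orally at 4 mg/kg and intravenously at 2 mg/kg. Plasma parameters were Cmax and AUC, plus t1/2, Vdss and clearance after the IV dose. Apparent oral bioavailability was derived from both routes.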

A short description of data set [2]: Clearance in rat at 4 mg/kg, po or 2 mg/kg, iv. Format: ADME, organism-based. To be noted: in vivo. An outline of the steps: as §1
Data set [3] in a line: Toxicity in human CEM-SS cells. Format: cell-based. To be noted: read-out: TC50 (the source's name).
Data set [4] in a line: Oral bioavailability in rat at 4 mg/kg, po. The class given is ADME, organism-based. To be noted: in vivo. An outline of the steps: as §1
Data set [5] is described as follows: Half life in rat at 2 mg/kg, iv. The class given is ADME, organism-based. The note with it: in vivo. The arrangement: dose 2 mg/kg, route intravenous. An outline of the steps: as §1
The nature of data set [6]: Volume of distribution at steady state in rat at 4 mg/kg, po or 2 mg/kg, iv. The class given is ADME, organism-based. To be noted: in vivo, read-out: Vdss. An outline of the steps:
as §1

Data set [7] addresses Human immunodeficiency virus type 1 reverse transcriptase (Human immunodeficiency virus 1, UniProt Q72547, V106A). Description: Inhibition of HIV1 reverse transcriptase V106A mutant.
The subject of data set [8] is Human immunodeficiency virus 1. In words: Antiviral activity against wild type HIV1 NL4-3 infected in human CEM-SS cells assessed as inhibition of virus-induced cytopathic effect. Format: functional, organism-based. To be noted: Human immunodeficiency virus 1, NL4-3, CEM-SS. For orientation: Damage to the host cells serves as the signal in cytopathic effect assays.

The target of data set [9] is Human immunodeficiency virus type 1 reverse transcriptase (Human immunodeficiency virus 1, UniProt Q72547). In words: Inhibition of wild type HIV1 reverse transcriptase.
For data set [10], the system named is Human immunodeficiency virus 1. Description: Antiviral activity against HIV1 NL4-3 containing reverse transcriptase Y181C mutation infected in human CEM-SS cells assessed as inhibition of virus-induced cytopathic effect. The class given is functional, organism-based. To be noted: Human immunodeficiency virus 1, NL4-3, CEM-SS.
Data set [11] addresses Human immunodeficiency virus type 1 reverse transcriptase (Human immunodeficiency virus 1, UniProt Q72547, Y188L). Description: Inhibition of HIV1 reverse transcriptase Y188L mutant.
Data set [12] deals with Human immunodeficiency virus 1. In words: Antiviral activity against wild type HIV1 assessed as inhibition of virus-induced cytopathic effect by cell based assay. Format: functional, organism-based. An outline of the steps:
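Cell-based cytoprotection assay. The endpoint is EC50, the concentration giving 50% inhibition of the virus-induced cytopathic effect. Virus and cells were either HIV-1RF in CEM-SS cells or HIV-1IIIB in MT-4 cells.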

The test system of data set [13] is Human immunodeficiency virus 1. In words: Antiviral activity against HIV1 NL4-3 containing reverse transcriptase K103N mutation infected in human CEM-SS cells assessed as inhibition of virus-induced cytopathic effect. The class given is functional, organism-based. To be noted: Human immunodeficiency virus 1, NL4-3, CEM-SS.
A short description of data set [14]: Cmax in rat at 4 mg/kg, po. The class given is ADME, organism-based. The arrangement: dose 4 mg/kg, route oral. To be noted: in vivo. The essentials:
as §1

For data set [15], the target named is Human immunodeficiency virus type 1 reverse transcriptase (Human immunodeficiency virus 1, UniProt Q72547, L100I). In words: Inhibition of HIV1 reverse transcriptase L100I mutant.

As for `Cc1cccc(-c2ccccc2)c1Nc1nc(O)nc(N(C)Cc2ccc3c(c2)CCO3)n1`, the AUC – broadly, the area under the concentration-time curve, a measure of exposure – in [1] worked out at 15.6 µM·h. The clearance in data set [2] is 4.5 mL/min/kg. Moreover, in data set [3], the CC50 is more than 1 µM. The bioavailability – broadly, the share of a dose that reaches the circulation, judged against a reference dose that is usually intravenous – in data set [4] is 44%. Besides, the half-life (in general, the time needed for the level to fall by half in the phase considered) in [5] is 1.4 h. Also, in [6], the Vd was found to be 0.32 L/kg. The IC50 – broadly, the point on the concentration scale where inhibition reaches its midpoint – is 36.7 µM in data set [7], 0.055 µM in data set [9], 9.5 µM in data set [11] and 0.07 µM in data set [15]. For the same molecule, the EC50 (commonly the concentration needed to bring the measured effect to its halfway point) in [8] was 0.006 µM; in [10], 0.2 µM; in [12], 0.003 µM; in [13], more than 1 µM. For the same molecule, the concentration in [14] peaked (Cmax) at 6.1 µM.
With `Cc1cccc(-c2ccccc2)c1Nc1nc(O)nc(N(C)Cc2ccc3occc3c2)n1`, in [9], 0.083 µM corresponded to half-maximal inhibition (IC50). Moreover, in [12], the EC50 stood at 0.12 µM.
In data set [9], `Cc1cccc(-c2ccccc2)c1N(C)c1nc(O)nc(NCc2ccc3occc3c2)n1` had an IC50 of 5.1 µM. The EC50 in data set [12] worked out at 1.5 µM.
The molecule `Cc1cccc(-c2ccccc2)c1Nc1nc(O)nc(N(C)Cc2ccc3c(c2)OCO3)n1` had an IC50 in [9] of 0.09 µM. For the same molecule, the EC50 in [12] stood at 0.13 µM.
Take `Oc1nc(NCc2ccc3cc[nH]c3c2)nc(Nc2cccc(Oc3ccccc3)c2)n1`: the half-maximal inhibitory concentration (IC50) in [9] is more than 100 µM. The EC50 in data set [12] was more than 10 µM.
As for `O=C1Nc2ccc(Cl)cc2[C@@](C#CC2CC2)(C(F)(F)F)O1` [EFAVIRENZ], the CC50 in data set [3] was more than 1 µM. Moreover, the results for the EC50 in data set [10] and in data set [13] were 0.005 µM and more than 1 µM, respectively.
Take `CCN(Cc1ccc2occc2c1)c1nc(O)nc(Nc2c(F)cccc2-c2ccccc2)n1`: the 50% inhibitory concentration (IC50) in [9] is more than 100 µM.
In turn, `Cc1cccc(-c2ccccc2)c1Nc1nc(O)nc(NCc2ccc3occc3c2)n1` came in with an IC50 in data set [9] of 0.07 µM. Further, the EC50 in data set [12] came to 0.2 µM.
The molecule `Cc1cccc(-c2ccccc2)c1Nc1nc(O)nc(NCc2ccc3c(c2)OCCCO3)n1` displayed an IC50 in data set [9] of 4.4 µM. Moreover, the EC50 in data set [12] was found to be 2.8 µM.
`Cc1cccc(-c2ccccc2)c1Nc1nc(O)nc(NCc2ccc3cc[nH]c3c2)n1`: in data set [9], the IC50 stood at 0.5 µM. In addition, the EC50 in data set [12] stood at 0.9 µM.
Take `COc1nc(NCc2ccc3occc3c2)nc(Nc2c(C)cccc2-c2ccccc2)n1`: the IC50 in [9] came to 2.57 µM. In data set [12], the EC50 was 3 µM.
In [9], `CN(Cc1ccc2occc2c1)c1nc(O)nc(Nc2ccccc2N2CCOCC2)n1` showed an IC50 of 4.1 µM.
`Fc1cccc(-c2ccccc2)c1Nc1nc(Cl)nc(NCc2ccc3occc3c2)n1` displayed an IC50 in data set [9] of more than 100 µM.
`Oc1nc(NCc2ccc3occc3c2)nc(Nc2c(F)cccc2-c2ccccc2)n1` registered an IC50 in [9] of 0.09 µM. In addition, the EC50 in data set [12] is 0.4 µM.
With `Oc1nc(NCc2ccc3cc[nH]c3c2)nc(Nc2cccc(Br)c2)n1`, in [9], it took 40 µM to reach half-maximal inhibition (IC50). In data set [12], the concentration for a half-maximal effect (EC50) was more than 10 µM.
For the molecule `Cc1ccnc2c1NC(=O)c1cccnc1N2C1CC1` [NEVIRAPINE], in data set [3], the CC50 was more than 1 µM. Moreover, the values for the EC50 in data set [8], in [10] and in [13] were 0.2 µM, more than 1 µM and more than 1 µM, respectively.
`Oc1nc(NCc2ccc3cc[nH]c3c2)nc(Nc2ccccc2-c2ccccc2)n1` had an IC50 in data set [9] of 3.5 µM. The EC50 in data set [12] stood at 7.2 µM.
In data set [9], `Cc1cccc(-c2ccccc2)c1Nc1nc(O)nc(OCc2ccc3occc3c2)n1` displayed an IC50 of 23.6 µM. The EC50 in [12] came to 4 µM.
The molecule `CC(C)(Nc1nc(O)nc(Nc2c(F)cccc2-c2ccccc2)n1)c1ccc2c(c1)OCO2` came in with an IC50 in data set [9] of more than 100 µM.
In the case of `CN(Cc1ccc2occc2c1)c1nc(O)nc(Nc2c(F)cc(F)cc2-c2ccccc2)n1`, inhibition in data set [9] was half-maximal at 0.07 µM (IC50). Moreover, the EC50 in data set [12] amounted to 0.01 µM.
In the same order, the values of `Cc1cccc(-c2ccccc2)c1Nc1nc(O)nc(NCc2ccc3c(ccn3S(C)(=O)=O)c2)n1` are more than 100 µM and more than 10 µM.
`Cc1cccc(-c2ccccc2)c1Oc1nc(O)nc(NCc2ccc3occc3c2)n1` displayed an IC50 in data set [9] of 9.7 µM. Besides, the EC50 in data set [12] turned out to be 12.6 µM.
In turn, `Cc1cccc(-c2ccccc2)c1Oc1nc(N)nc(NCc2ccc3occc3c2)n1` registered an IC50 in data set [9] of more than 100 µM. In [12], the EC50 is more than 50 µM.
Taken in the same sequence, the figures for `Cc1cccc(-c2ccoc2)c1Nc1nc(O)nc(N(C)Cc2ccc3occc3c2)n1` were 0.08 µM and 0.007 µM.
Molecule `CN(Cc1ccc2occc2c1)c1nc(O)nc(Nc2c(F)cccc2-c2ccccc2)n1` came in with an AUC in data set [1] of 12.5 µM·h. Further, the clearance in data set [2] is 5.17 mL/min/kg. Besides, in data set [3], the CC50 was more than 1 µM. Also, the bioavailability in data set [4] turned out to be 38%. The half-life in data set [5] was 1.45 h. In addition, in [6], the Vd was found to be 0.35 L/kg. Also, the 50% inhibitory concentration (IC50) in data set [7] was 9.1 µM; in data set [9] it was 0.008 µM; in [11], 6.1 µM; in data set [15], 0.047 µM. For the same molecule, the EC50 in data set [8] was 0.006 µM; in [10] it was 0.1 µM; in data set [12], 0.005 µM; in [13] it was more than 1 µM. Also, the highest level in data set [14] (Cmax) was 3.8 µM.

For the origin of these results see ChEMBL document CHEMBL1268932, “Discovery and SAR of a series of 4,6-diamino-1,3,5-triazin-2-ol as novel non-nucleoside reverse transcriptase inhibitors of HIV-1” (Bioorg Med Chem Lett, 2010).
